In ChEMBL document CHEMBL1142666, “Novel [2',5'-bis-O-(tert-butyldimethylsilyl)-beta-D-ribofuranosyl]- 3'-spiro-5''-(4''-amino-1'',2''-oxathiole-2'',2" -dioxide) derivatives with anti-HIV-1 and anti-human-cytomegalovirus activity” (J Med Chem, 2005):

What was measured:
Details in all cases: Homo sapiens
CCRF-CEM [1] = test: Cytostatic concentration required to inhibit CEM cell proliferation; assay type: functional
Method in brief: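 CEM cells, mock-infected, grown with serial compound dilutions for 4 days. CC50 taken as the concentration that inhibits CEM cell proliferation by 50%.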

MT4 [2] = test: Cytostatic concentration required to inhibit MT-4 cell proliferation; assay type: functional
Method in brief: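 Mock-infected MT-4 cells (3 × 10^5/mL) incubated with compound dilutions for 5 days. Viable cells counted by trypan blue exclusion. CC50 = concentration reducing viable MT-4 cell number by 50%.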

HEL [3] = test: Minimal cytotoxic concentration required to cause microscopically visible alteration of cell morphology in HEL Cells; assay type: functional
Method in brief: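 Uninfected HEL cells exposed to compound. Minimum cytotoxic concentration is the lowest level giving a microscopically detectable change in cell morphology.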

CCRF-CEM [4] = test: Effective concentration required to inhibit HIV-2 ROD in CEM cell culture; assay type: functional, cell-based
Method in brief: (§1)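 CEM cells (4 × 10^5/mL) infected at ~100 CCID50/mL and mixed with compound dilutions. Giant cell formation scored microscopically at day 4. EC50 = concentration inhibiting virus-induced cytopathicity by 50%.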

CCRF-CEM [5] = test: Effective concentration required to inhibit HIV-1 IIIB in CEM cell culture; assay type: functional, cell-based; method in brief: as §1
MT4 [6] = test: Effective concentration required to inhibit HIV-2 ROD in MT-4 cell culture; assay type: functional, cell-based
Method in brief: (§2)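 MT-4 cells (3 × 10^5/mL) infected at ~100 CCID50/mL and mixed with compound dilutions. Cytopathicity read by trypan blue exclusion at day 5. EC50 = concentration giving 50% protection against virus-induced loss of viability.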

MT4 [7] = test: Effective concentration required to inhibit HIV-1 IIIB in MT-4 cell culture; assay type: functional, cell-based; method in brief: as §2
HEL [8] = test: Effective concentration required to inhibit HCMV Davis in HEL Cells; assay type: functional, cell-based
Method in brief: (§3)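 Confluent HEL cells infected with HCMV at 100 PFU/well. After 1-2 h, residual virus removed and MEM with 2% inactivated FCS added, with compound in duplicate at 5-fold dilution steps. After 7 days at 37 °C in 5% CO2, cells fixed with ethanol and Giemsa-stained; plaques or CPE scored microscopically. IC50 interpolated graphically; mean of two independent experiments.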

HEL [9] = test: Cytostatic concentration required to inhibit HEL cell proliferation; assay type: functional
Method in brief: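 HEL fibroblasts seeded at 5 × 10^3 cells/well and grown 24 h, then given compound in duplicate. After 3 days at 37 °C in 5% CO2, cell number read on a Coulter counter. CC50 = concentration reducing cell growth by 50%.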

HEL [10] = test: Effective concentration required to inhibit HCMV AD-169 in HEL Cells; assay type: functional, cell-based; method in brief: as §3

Row | SMILES | EC50 (CCRF-CEM [4]) [µM] | EC50 (CCRF-CEM [5]) [µM] | EC50 (HEL [8]) [µM] | EC50 (HEL [10]) [µM] | CC50 (CCRF-CEM [1]) [µM] | CC50 (MT4 [2]) [µM] | MCC (HEL [3]) [µM] | EC50 (MT4 [6]) [µM] | EC50 (MT4 [7]) [µM] | CC50 (HEL [9]) [µM]
1 | COC(=O)CNC1=CS(=O)(=O)O[C@@]12[C@@H](CO[Si](C)(C)C(C)(C)C)O[C@@H](n1cc(C)c(=O)n(C)c1=O)[C@@H]2O[Si](C)(C)C(C)(C)C | > 125 | 0.6 | > 400 | > 400 | 96 | 105 | ≥ 400 | > 125 | 1.61 | 160
2 | Cc1cn([C@@H]2O[C@H](CO[Si](C)(C)C(C)(C)C)[C@@]3(OS(=O)(=O)C=C3NC(=O)C(=O)O)[C@H]2O[Si](C)(C)C(C)(C)C)c(=O)n(C)c1=O | > 50 | 0.23 | 36 | > 80 | 72.6 | 31.1 | 400 | > 10 | 1.3 | 146
3 | Cc1cn([C@@H]2O[C@@H]3COC(=O)[C@]3(OS(C)(=O)=O)[C@H]2O)c(=O)[nH]c1=O | > 50 | > 50 | 164 | 179 | 160 | ≥ 250 | ≥ 400 | > 250 | > 50 | 36
4 | Cc1cn([C@@H]2O[C@H](CO[Si](C)(C)C(C)(C)C)C3(OS(=O)(=O)C=C3N)[C@H]2O[Si](C)(C)C(C)(C)C)c(=O)[nH]c1=O (some centres not stated) | > 10 |  |  |  |  | 12 |  | > 10 |  | 
5 | Cc1cn([C@@H]2O[C@H](CO[Si](C)(C)C(C)(C)C)[C@@]3(OS(=O)(=O)C=C3N)[C@H]2O[Si](C)(C)C(C)(C)C)c(=O)n(C)c1=O | > 250 | 0.04 |  |  |  | 230 |  | > 250 | 0.06 | 
6 | Cc1cn([C@@H]2O[C@H](CO[Si](C)(C)C(C)(C)C)[C@@]3(OS(=O)(=O)C=C3NCC(=O)OCc3ccccc3)[C@H]2O[Si](C)(C)C(C)(C)C)c(=O)n(C)c1=O | > 250 | 6.7 | > 400 | > 400 | > 250 | > 250 | ≥ 400 | > 250 |  | > 200
7 | COC(=O)CCNC1=CS(=O)(=O)O[C@@]12[C@@H](CO[Si](C)(C)C(C)(C)C)O[C@@H](n1cc(C)c(=O)n(C)c1=O)[C@@H]2O[Si](C)(C)C(C)(C)C | > 250 | > 250 | > 400 | > 400 | > 250 | > 250 | ≥ 400 | > 250 | > 250 | 94
8 | Cc1cn([C@@H]2O[C@H](CO[Si](C)(C)C(C)(C)C)[C@@]3(OS(=O)(=O)C=C3NCCC(=O)OCc3ccccc3)[C@H]2O[Si](C)(C)C(C)(C)C)c(=O)n(C)c1=O | > 250 | > 250 | > 400 | > 400 | > 250 | > 250 | ≥ 400 | > 250 | > 250 | > 200
9 | Cc1cn([C@@H]2O[C@@H]3COC4(O)CS(=O)(=O)O[C@@]34[C@H]2O[Si](C)(C)C(C)(C)C)c(=O)[nH]c1=O (some centres not stated) | > 100 | > 100 |  |  | > 100 | > 100 |  | > 100 | > 100 | 
10 | Cc1cn([C@@H]2O[C@@H]3COC4(O)CS(=O)(=O)O[C@@]34[C@H]2O)c(=O)[nH]c1=O (some centres not stated) | > 100 | > 100 |  |  | > 100 | > 100 |  | > 100 | > 100 | 

Now from value to compound, other results behind:

Row | EC50 (CCRF-CEM [4]) [µM] | EC50 (CCRF-CEM [5]) [µM] | EC50 (HEL [8]) [µM] | EC50 (HEL [10]) [µM] | SMILES | CC50 (CCRF-CEM [1]) [µM] | CC50 (MT4 [2]) [µM] | MCC (HEL [3]) [µM] | EC50 (MT4 [6]) [µM] | EC50 (MT4 [7]) [µM] | CC50 (HEL [9]) [µM]
11 | > 2 | > 2 | 2 | 1.8 | CCNC(=O)NC1=CS(=O)(=O)O[C@@]12[C@@H](CO[Si](C)(C)C(C)(C)C)O[C@@H](n1cc(C)c(=O)n(C)c1=O)[C@@H]2O[Si](C)(C)C(C)(C)C | 4.26 |  | ≥ 3.2 | > 2 | > 2 | 10
12 | > 2 | > 2 | 1.8 | 2.3 | CCOC(=O)NC(=O)NC1=CS(=O)(=O)O[C@@]12[C@@H](CO[Si](C)(C)C(C)(C)C)O[C@@H](n1cc(C)c(=O)n(C)c1=O)[C@@H]2O[Si](C)(C)C(C)(C)C | 3 |  | 16 | > 2 | > 2 | 14
13 | > 25 | ≥ 5 | 10 | 9 | COC(=O)CC(=O)NC1=CS(=O)(=O)O[C@@]12[C@@H](CO[Si](C)(C)C(C)(C)C)O[C@@H](n1cc(C)c(=O)n(C)c1=O)[C@@H]2O[Si](C)(C)C(C)(C)C | 29.7 | 11.9 | 400 | > 5 | 19.5 | 29
14 | > 25 | > 25 | > 16 | 40 | CC(=O)NC1=CS(=O)(=O)O[C@@]12[C@@H](CO[Si](C)(C)C(C)(C)C)O[C@@H](n1cc(C)c(=O)n(C)c1=O)[C@@H]2O[Si](C)(C)C(C)(C)C | 25.7 | 10.7 | ≥ 80 | > 5 | > 5 | > 200
15 | > 20 | > 20 | 25 | ≥ 20 | COC(=O)NC1=CS(=O)(=O)O[C@@]12[C@@H](CO[Si](C)(C)C(C)(C)C)O[C@@H](n1cc(C)c(=O)n(C)c1=O)[C@@H]2O[Si](C)(C)C(C)(C)C | 30.7 | 29.9 | ≥ 50 | > 20 | > 20 | > 200
16 | > 5 | > 5 | 1.2 | 1.3 | Cc1cn([C@@H]2O[C@H](CO[Si](C)(C)C(C)(C)C)[C@@]3(OS(=O)(=O)C=C3NC(=O)c3ccccc3)[C@H]2O[Si](C)(C)C(C)(C)C)c(=O)n(C)c1=O | 4.91 | 4.9 | ≥ 3.2 | > 5 | > 5 | 9.7
17 | > 2 | > 2 | 0.8 | 1.2 | Cc1cn([C@@H]2O[C@H](CO[Si](C)(C)C(C)(C)C)[C@@]3(OS(=O)(=O)C=C3NC(=O)NC(=O)c3ccccc3)[C@H]2O[Si](C)(C)C(C)(C)C)c(=O)n(C)c1=O | 2.29 | 3.33 | ≥ 80 | > 10 | > 2 | ≥ 200
18 | > 10 | > 10 | 32 | ≥ 50 | Cc1cn([C@@H]2O[C@H](CO[Si](C)(C)C(C)(C)C)[C@@]3(OS(=O)(=O)C=C3NCC(=O)O)[C@H]2O[Si](C)(C)C(C)(C)C)c(=O)n(C)c1=O | 65 | 30 | 300 | > 10 | > 10 | 136
19 | > 2 | 0.24 | 0.32 | 0.29 | CCOC(=O)CN1C(=O)CN(C(=O)NC2=CS(=O)(=O)O[C@@]23[C@@H](CO[Si](C)(C)C(C)(C)C)O[C@@H](n2cc(C)c(=O)n(C)c2=O)[C@@H]3O[Si](C)(C)C(C)(C)C)C1=O | 1.42 | 1.43 | ≥ 3.2 | > 2 | 0.88 | 2.5
20 | > 10 | 0.7 | 10 | 10 | Cc1cn([C@@H]2O[C@H](CO[Si](C)(C)C(C)(C)C)[C@@]3(OS(=O)(=O)C=C3NC(=O)C(=O)N3CCC3)[C@H]2O[Si](C)(C)C(C)(C)C)c(=O)n(C)c1=O | 21.6 | 17.4 | 65 | > 50 | 0.8 | 84.4
21 | > 0.8 | > 0.8 | > 4 | > 20 | C=C(C)C(=O)NC(=O)NC1=CS(=O)(=O)O[C@@]12[C@@H](CO[Si](C)(C)C(C)(C)C)O[C@@H](n1cc(C)c(=O)n(C)c1=O)[C@@H]2O[Si](C)(C)C(C)(C)C | 1.2 | 1.19 | 20 | > 0.8 | > 0.8 | 1.2
22 | > 10 | > 10 | 8 | > 16 | Cc1cn([C@@H]2O[C@H](CO[Si](C)(C)C(C)(C)C)[C@@]3(OS(=O)(=O)C=C3NCCC(=O)O)[C@H]2O[Si](C)(C)C(C)(C)C)c(=O)n(C)c1=O | 19.4 | 11.5 | 80 | > 50 | > 50 | 34
23 | > 2 | > 2 | 2 | > 3.2 | Cc1cn([C@@H]2O[C@H](CO[Si](C)(C)C(C)(C)C)[C@@]3(OS(=O)(=O)C=C3NC(N)=O)[C@H]2O[Si](C)(C)C(C)(C)C)c(=O)n(C)c1=O | 4.36 | 3.7 | 16 | > 2 | > 2 | 11
